B1: tRNA (parent)
chain: CUCUCGGUAGCCAAGUUGGUUUAAGGCGCAAGACUUUAAUUUAUCACUACGAAAUCUUGAGAUCGGGCGUUCGACUCGCCCCCGGGAGAUUUUUUCCUCGAGCAA

For 167 variants, nonsense suppression results are on record in the RNAGym collection of RNA variant scans (doi:10.1101/gad.245936.114).

This sample holds only a part of the variants without activity.

This series covers variants of B1. Description: nonsense suppression (GFP-seq) (ratio to wild type); higher = more function; SUP4oc tRNA, yeast GFP reporter sort-seq. Summed up: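 Sorted GFP/RFP bins of yeast were each Illumina-sequenced with a phred ≥30 cutoff; the cells held a genome-integrated ochre-suppressor tRNA variant from a library with ~3% random mutations, a galactose-driven GFP ochre reporter, and RFP. Culture was in raffinose/galactose medium containing 80 mg/L adenine. Nonsense suppression, termed GFPSEQ, is the median GFP/RFP of the bins weighted by each variant's estimated cell share per bin, relative to the unmutated parent tRNA, for variants reaching ≥100 reads and ≥30 cells.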
On to A13C C75A, for which the nonsense suppression was 1.09.

Consider A13C A31U G61C, for which the nonsense suppression is no more than 0.026. In the case of A13C C72U C81U it was no more than 0.026; in that of A14U U20C A24G C75G, no more than 0.026. Regarding U16A G59A, the nonsense suppression turned out to be 0.32. Take A14U G25C C27U: the nonsense suppression was no more than 0.026. For A14G G18A U21C A30G A33G C79A C82A A89U, the nonsense suppression was no more than 0.026.

Turning to A13C C68U, the nonsense suppression is 0.836. The result for A13C C64U reads 0.0428; that for A14C A31C U58C C72A U76C C77G, no more than 0.026; that for A14C G59U, no more than 0.026.

On to C12U U70A, for which the nonsense suppression worked out at 0.048. The result for G15C C56A reads no more than 0.026; that for A14G U17A G59U, no more than 0.026. For the variant G15U U21A U55G, the nonsense suppression is no more than 0.026.

A13U U71A: the nonsense suppression was no more than 0.026.

Consider U16A G19C U70G C72G, for which the nonsense suppression is no more than 0.026.

In the case of A13U C29U, the nonsense suppression stood at 0.751. For the variant G15C U22C G28C, the nonsense suppression is no more than 0.026. As for U16A U20C, the nonsense suppression turned out to be 0.193. Turning to U16A U20G, the nonsense suppression was determined as 1.11. In the case of A14G A30G it was 0.03; in that of A14G A30U, 0.0337; in that of A13U G28C, 0.227. Turning to G15A G59C A87C, the nonsense suppression was no more than 0.026. In the case of G15A A24C it was 0.0467; in that of A14U A24U G26U C29G, no more than 0.026; in that of A13G C29G G61U U70G, no more than 0.026. With A13U U21A U35C G84U, the nonsense suppression is no more than 0.026. In the case of A13C A30G it was 0.892; in that of A13U U16A G85U, 0.173. In the case of A13U U21A it was 0.803; in that of A13U U21G, 0.763. In the case of A13U G78A it was 0.179; in that of A13U G78U, 0.236. Consider A13U G78C, for which the nonsense suppression turned out to be 0.0621. Turning to A14G A60G, the nonsense suppression turned out to be 0.0456. The result for A14U G26A U57A reads no more than 0.026; that for U16C A31G, 1.07; that for G15A U76C, 0.0394. The result for A13C C27A G61C C75G reads no more than 0.026.

Consider A13G A33U U57A, for which the nonsense suppression was no more than 0.026. For A13C G25A, the nonsense suppression worked out at 0.0288. In the case of G15U G19A A54U A62G C79A it was no more than 0.026; in that of A13C U57C, 0.0326.

Turning to A14G G86U, the nonsense suppression was no more than 0.026. In the case of A14U C27A G78C A87C it was no more than 0.026; in that of A13C G28A, 1.08; in that of A13C G28U, 0.0283.

A13C G28C: the nonsense suppression worked out at 0.794. In the case of A13U C83U it was 0.157; in that of A13C G18C U20G A31U, 0.134; in that of A13U A24U, 0.863.

As for A13U A24G, the nonsense suppression is 0.96. In the case of A14G C29U it was 0.0832; in that of U16A C82U, 0.886. Regarding G15A G65A, the nonsense suppression was no more than 0.026. Turning to U16A A60G, the nonsense suppression is 0.247. G15U U16A G59C G66C U70A C82G: the nonsense suppression is no more than 0.026. The result for A13G U21G reads 0.026; that for A13G U21C, 0.211; that for U16A G65A G66A, no more than 0.026. The result for U16A G18U A24C U58G reads no more than 0.026; that for G15C U22G A23C, no more than 0.026; that for A13G C82A, no more than 0.026.

In the case of G15C G69U G73C, the nonsense suppression was no more than 0.026. As to A14C U20G, the nonsense suppression is no more than 0.026. In the case of A13U G32C C56G C75U it was 0.912; in that of A14G U35C, no more than 0.026; in that of A13U C27U, 0.209. In the case of A13U U76C it was 0.836; in that of U16A A31G G86U, no more than 0.026; in that of A13U U16C U63G, 0.18. In the case of G15A A31G it was 0.0274.

For the variant A13C A23G A31U, the nonsense suppression was no more than 0.026. The result for A14C G59C G85A reads no more than 0.026.

As to C12U U55G U70G C83U, the nonsense suppression is no more than 0.026.

G15C U17G G19C G25U: the nonsense suppression was no more than 0.026. Regarding A14G G61C, the nonsense suppression was 0.0278. In the case of A13C C29U it was 0.806; in that of A14G G19U A23G A30G C75U C82U, no more than 0.026; in that of A13C A62G, 0.0702. In the case of U16C it was 0.862; in that of U16A, 1; in that of A13C U76A, 0.282.

Turning to A14U G61C C79U, the nonsense suppression was no more than 0.026. In the case of A13G A24U it was 0.0411. With A13C G84C, the nonsense suppression amounted to 0.0388. In the case of A13C G84A it was 0.175; in that of A14C G65A, no more than 0.026. In the case of A13U A54U it was 0.728. In the case of A13C G18U G26A A31U it was no more than 0.026; in that of A14U U21A A24G A31C C56G G88A, no more than 0.026; in that of A13U C79A G84U, no more than 0.026. As for G15U U20C, the nonsense suppression worked out at 0.0275. Take A13C A33U: the nonsense suppression was found to be 0.0508. In the case of A13G A54C G69U G86U it was no more than 0.026.

As to A13C U63A, the nonsense suppression is 1.17. The result for A13C U63C reads 0.848. The result for A13G U20A reads 0.0339.

A14C U71A: the nonsense suppression is no more than 0.026.

A13U U57A: the nonsense suppression came out at 0.0273. Regarding U16C A30G, the nonsense suppression was determined as 1.17. The result for A13U A33G reads 0.194; that for A13C G78A, 0.208. The result for A14C C68U G88A reads no more than 0.026; that for U16A G28A, 1.11. In the case of A14C G59A U70G it was no more than 0.026. On to U16A U71G C75G, for which the nonsense suppression was no more than 0.026.

With A13U C27U G85A, the nonsense suppression was 0.22. Regarding A14U G84A, the nonsense suppression was no more than 0.026.

For the variant A13C U16A, the nonsense suppression turned out to be 1.17.

For A13C U16C, the nonsense suppression is 1.12.

As for A13U A23U, the nonsense suppression came to 0.0855. The result for G15U U17A U55C reads no more than 0.026.

Regarding A13C U17G, the nonsense suppression came out at 0.958. On to A14C C56G C72G G86A, for which the nonsense suppression was no more than 0.026.

For the variant A13C G88A, the nonsense suppression came to 0.0766.

Turning to A14U U71A, the nonsense suppression is no more than 0.026.

Turning to A14G C64A G65A, the nonsense suppression is no more than 0.026. In the case of G15C A23G G61A it was no more than 0.026.

With A13U G85A, the nonsense suppression amounted to 1.2. The result for A14U G18C C80U reads no more than 0.026. Regarding G15A A24G C29G A60C, the nonsense suppression is no more than 0.026. The result for G15U U70G reads no more than 0.026. On to A13U A30U, for which the nonsense suppression stood at 0.0763. For the variant A14G A31G, the nonsense suppression worked out at 0.0611. In the case of A13C G61U A87C it was no more than 0.026. The result for A14C U63G A87C reads no more than 0.026; that for A13U U22G, 1.06. In the case of A13U C75A it was 0.866; in that of A13U C75U, 1.22; in that of G15U G18A U58C G85U, no more than 0.026. A14C U21G A23C G69A U70A: the nonsense suppression was no more than 0.026.

As to G15A G73C C75G, the nonsense suppression was no more than 0.026. Consider G15A U22C, for which the nonsense suppression worked out at 0.147. The result for A14G A74C reads no more than 0.026; that for A13U A62C, 0.029. A13G C75A: the nonsense suppression amounted to 0.71. The result for A13G C75U reads 0.305. The result for G15A G78A reads 0.0278. In the case of A13U G61C it was 0.191; in that of A13U G61U, 0.447. For A13U U16A, the nonsense suppression was determined as 0.837. Turning to A13U U16G, the nonsense suppression was 0.819. With A14U G32C G88U, the nonsense suppression is no more than 0.026. In the case of G15A U57C G59C G78A it was no more than 0.026.

Take C12U U76G: the nonsense suppression came to 0.0906. In the case of C12U U76C it was 0.818; in that of C12U U76A, 0.244. In the case of U16A G61A it was 0.819; in that of G15A U21C C34G U35G U58A, no more than 0.026; in that of A13U, 1.03. In the case of A13C it was 1.13; in that of A13G, 0.191; in that of G15C G67A, no more than 0.026.

As for A13U C64U, the nonsense suppression came to 0.0285. In the case of A13C U17G C75A, the nonsense suppression worked out at 1.1.

As for A13C G61A C75G, the nonsense suppression stood at 0.761.

For U16A G73A, the nonsense suppression turned out to be 0.63. The result for G15U A24G G86C reads no more than 0.026; that for A14C C82U, no more than 0.026.

Take A13G G59U: the nonsense suppression was no more than 0.026.

For the variant A13G C68U, the nonsense suppression amounted to 0.146. For A13C G66C, the nonsense suppression is no more than 0.026. The result for G15U U35A U63C C68A reads no more than 0.026; that for A13U C29U C81U, 0.0757.
